The nature of this data set: Toxicity liver stage against HepG2, at 10uM. It counts as cell-based. The arrangement: test concentration 10 uM, cell line HepG2-A16-CD81EGFP. The conditions noted are these: human, HepG2-A16-CD81EGFP cells; read-out: INHIBITION
The procedure, abridged: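 Uninfected HepG2-A16-CD81EGFP cells, 3 × 10^3 per well, 1536-well, plated on prespotted compound at 10 μM final, parasite-free screening media added to match infected plates; puromycin 10 μM positive, DMSO 0.5% negative; run in parallel with 48 h PbLuc assay at 37 °C, 5% CO2; viability by CellTiter-Glo luminescence, normalized to controls.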
For the molecule `CCc1cccc2cc(CN)c(=O)[nH]c12`, the cytotoxicity at 10 µM is 3.54%.

As for `CC(C)C(C(=O)N1CCN(Cc2ccncc2)CC1)n1cncn1` (centres undefined), the cytotoxicity at 10 µM is -13%.

`CCc1nnc(CN(C)C(=O)CN2CC(c3ccccc3)CC2=O)o1` (centres undefined): the cytotoxicity at 10 µM was -2.96%.

For the molecule `Cc1ncsc1C(=O)N(C)CCc1ccncc1`, the cytotoxicity at 10 µM is -3.81%.

As to `CCn1cc(NC(=O)NCC2(N3CCOCC3)CCSC2)cn1` (centres undefined), the cytotoxicity at 10 µM is -17.1%.

On to `c1cnc(N2CCO[C@H]3CN(Cc4csnn4)C[C@H]32)nc1`, for which the cytotoxicity at 10 µM is -70.7%.

On to `CNc1nc(CNC(=O)Nc2cccc(CSC)c2)cs1`, for which the cytotoxicity at 10 µM was -3.01%.

For `O=S1(=O)NC(C2CCN(Cc3ccncc3)CC2)Nc2ccccc21` (centres undefined), the cytotoxicity at 10 µM is -19.3%.

Regarding `COc1c(CNC(c2ccccc2)c2ccc(F)cc2)c(C)nn1C` (centres undefined), the cytotoxicity at 10 µM was -5.16%.

`COc1ccc(F)cc1-c1nc2c([nH]1)c(C1CC1)nn2C`: the cytotoxicity at 10 µM was -2.18%.

Regarding `Cc1cc(C(=O)NC2(C#N)CCSCC2)n(C)n1`, the cytotoxicity at 10 µM worked out at 22.1%.

For the molecule `Cc1ccc2nc(C)c(C)c(C(=O)NCCCn3ccnn3)c2c1`, the cytotoxicity at 10 µM amounted to 17.8%.

For the molecule `Cc1ccccc1-c1noc(CN2CCc3cncnc3C2)n1`, the cytotoxicity at 10 µM is -11.5%.

Consider `Cc1ccc(-c2nnc(SCC(=O)O)n2-c2ccc(C)cc2)cc1`, for which the cytotoxicity at 10 µM is -3.53%.

For `Cc1ccsc1C(=O)N1CCCC(c2[nH]ncc2S(C)(=O)=O)C1` (centres undefined), the cytotoxicity at 10 µM is -5.39%.

Turning to `Cc1ccc(NC(=O)CNC(C)CN2CCOCC2)c(F)c1` (centres undefined), the cytotoxicity at 10 µM is -51.8%.

Regarding `Cc1nc(CN2CC(=O)N(C)c3ccccc3C2=O)no1`, the cytotoxicity at 10 µM is -3.78%.

With `COCC(c1cccc(C(F)(F)F)c1)N(C)C(=O)c1cc(C)no1` (centres undefined), the cytotoxicity at 10 µM was determined as 0.0161%.

Turning to `Cc1nc2cc(-c3nccn3C)nn2c(N2CCCC(O)C2)c1C` (centres undefined), the cytotoxicity at 10 µM was 2.92%.

`Cc1c(Br)cccc1C(=O)Nc1cc(C(N)=O)n(C)c1`: the cytotoxicity at 10 µM was found to be 0.71%.

Regarding `Cc1cc(CC(C)Nc2ncnc3cccc(F)c23)[nH]n1` (centres undefined), the cytotoxicity at 10 µM amounted to 26.4%.

As for `OCCC1CN(C2CCC2)CCN1C1CCCC1` (centres undefined), the cytotoxicity at 10 µM is -18.5%.

In the case of `Cc1[nH]nc(CCC(=O)N2CCCC(OCc3cccnc3)C2)c1C` (centres undefined), the cytotoxicity at 10 µM is -5.07%.

Consider `Cc1nn(C)c(N(C)C)c1CNCc1ccc(N(C)C)nc1`, for which the cytotoxicity at 10 µM is -1.24%.

Consider `Cc1cnn(CC2CCCN2C(=O)c2cccc3[nH]ncc23)c1` (centres undefined), for which the cytotoxicity at 10 µM was -10.8%.

As to `c1cnc(CC2CCN(c3cnccn3)CC2)cn1`, the cytotoxicity at 10 µM was 4.44%.

As for `CN1CCC(NC(=O)Nc2ccc(F)c(-n3cccc3)c2)C1=O` (centres undefined), the cytotoxicity at 10 µM was -135%.

Turning to `CC(c1ccccn1)N(C)Cc1cc2cc3c(cc2[nH]c1=O)OCO3` (centres undefined), the cytotoxicity at 10 µM is 11.7%.

Consider `CC(C)(C)n1cc(NCc2cscn2)cn1`, for which the cytotoxicity at 10 µM was -6.08%.

On to `Cc1nc(C2CCCN2C(=O)CN(C)Cc2ccccc2)no1` (centres undefined), for which the cytotoxicity at 10 µM was -0.803%.

In the case of `CCN(CC)C(=O)c1ccn(COc2c(Cl)cccc2Cl)n1`, the cytotoxicity at 10 µM is 11.6%.

Take `CCc1nc(N)nc(NCCC(=O)NC2CCCCC2)c1C`: the cytotoxicity at 10 µM is -38.9%.

Regarding `CCN(CC)CCCNC(=O)Nc1c(C)cccc1C(C)C`, the cytotoxicity at 10 µM was -0.847%.

Consider `CNC(=O)c1cc(OC)c(OC)cc1N(C)S(C)(=O)=O`, for which the cytotoxicity at 10 µM was -5.58%.

In the case of `CN(C)c1cnnc(N2CCN(C(=O)CCC3CCCCC3)CC2)c1`, the cytotoxicity at 10 µM is -1.65%.

As for `N[C@H]1CCCN(C(=O)c2cnc(COc3ccccc3)nc2O)C1`, the cytotoxicity at 10 µM is 1.67%.

For the molecule `CC(C)CC1SCC(=O)Nc2c1cnn2-c1ccccc1F` (centres undefined), the cytotoxicity at 10 µM was -8.62%.

Take `O[C@@]1(CNCCCNc2cccnc2)CCCN2CCCC[C@@H]21`: the cytotoxicity at 10 µM is -3%.

As to `Cc1ccc(NC(=O)NC(C)Cn2cccn2)cc1` (centres undefined), the cytotoxicity at 10 µM was -0.577%.

With `CC(C)OCc1ccccc1CNC(=O)C(C)S(=O)(=O)C(C)C` (centres undefined), the cytotoxicity at 10 µM was -3.92%.

As for `O=c1[nH]c2cc3c(cc2cc1CN1CCCC1c1ccccn1)CCC3` (centres undefined), the cytotoxicity at 10 µM was -2.11%.

Consider `COc1ccc(CN2CC(O)CN(C(=O)OCC(C)(C)C)CC2=O)cc1` (centres undefined), for which the cytotoxicity at 10 µM turned out to be 2.55%.

Take `CCc1nccn1-c1cncc(C2CCCN2Cc2ccccc2)n1` (centres undefined): the cytotoxicity at 10 µM was -1.17%.

As to `CC1CN(C(=O)c2ccnc(-n3cncn3)c2)c2ccccc2S1` (centres undefined), the cytotoxicity at 10 µM is -5.69%.

Turning to `CCNC(=O)N(Cc1cccc(OC)c1)C1CCC(O)CC1` (centres undefined), the cytotoxicity at 10 µM is -4.83%.

As for `COc1ccc(CCN)cc1-c1ccc(C(N)=O)cc1`, the cytotoxicity at 10 µM was found to be 3.23%.

With `CCn1ncc2c1C(COC)N(C(=O)c1ccc3c(c1)OCO3)CC2` (centres undefined), the cytotoxicity at 10 µM was found to be 8.1%.

In the case of `CCc1cnc(C)nc1NCCN1CCOCC1`, the cytotoxicity at 10 µM is -2.66%.

Turning to `CC(C)Oc1cccc(F)c1C(C(=O)O)N1CCCN(C)CC1` (centres undefined), the cytotoxicity at 10 µM amounted to 0.992%.

Turning to `Cc1ccc(CN2CCC3(CC2)C(=O)Nc2ccccc23)s1`, the cytotoxicity at 10 µM amounted to 2.88%.

`Cc1ccc2nnc(C(=O)NCC3CCCC3)nc2c1`: the cytotoxicity at 10 µM was 6.47%.

In the case of `Cc1ccc(S(=O)(=O)N2CCN(CCC(N)=O)CC2)s1`, the cytotoxicity at 10 µM was -9.88%.

For the molecule `COc1cccc(OC2CN(C(=O)c3sccc3C)C2)c1`, the cytotoxicity at 10 µM is 2.3%.

Take `CSCCCN1CCn2nc(CNC(C)=O)cc2C1`: the cytotoxicity at 10 µM was -13.6%.

For the molecule `CNS(=O)(=O)c1ccccc1N1CCN(C(=O)NC(C)C)CC1`, the cytotoxicity at 10 µM came out at 9.44%.

With `Cc1nc(N2CCCC2)nc2c1CCN(C(=O)C1CCC1)CC2`, the cytotoxicity at 10 µM worked out at 3.39%.

For the molecule `Cc1nc2ccccc2nc1CN1CCOC(Cn2cccn2)C1` (centres undefined), the cytotoxicity at 10 µM was determined as 1.1%.

As to `CCc1nc(CCNC(=O)C2CC2)sc1C`, the cytotoxicity at 10 µM was -14.1%.

In the case of `c1cnc(NC2COC3(CCN(Cc4cccs4)CC3)C2)nc1` (centres undefined), the cytotoxicity at 10 µM was determined as 0.603%.

Take `CN(C)c1ncc(I)c(C2CCCCN2S(C)(=O)=O)n1` (centres undefined): the cytotoxicity at 10 µM came to 5.09%.

As to `Cc1noc(Cl)c1CCC(=O)N1CCN(c2ccccc2)CC1`, the cytotoxicity at 10 µM was -1.37%.

As to `CC(=O)Nc1nc(C(=O)N2CCCC2c2noc(C)n2)cs1` (centres undefined), the cytotoxicity at 10 µM was -9.55%.

As to `CC1CCN(S(=O)(=O)N2Cc3ccccc3C[C@H]2C(N)=O)CC1`, the cytotoxicity at 10 µM is -6.64%.

Regarding `CC(=O)NC1CCN(c2ccc(C#N)cc2C(F)(F)F)CC1`, the cytotoxicity at 10 µM was 0.536%.

For `O=C(c1ccncc1)N1CCCn2nnc(COCCO)c2C1`, the cytotoxicity at 10 µM worked out at 10.5%.

As to `CCC(=O)NS(=O)(=O)c1cccnc1Nc1cccc(Cl)c1Cl`, the cytotoxicity at 10 µM is 0.0207%.

As for `O=c1ccc2c([nH]1)CCN(S(=O)(=O)c1ccc3c(c1)OCCO3)C2`, the cytotoxicity at 10 µM was -3.06%.

As to `Cc1ccc(C(=O)NC2CCCCNC2=O)c(=O)[nH]1` (centres undefined), the cytotoxicity at 10 µM is -5.49%.

For the molecule `COc1ccc(-c2n[nH]cc2CN(C)Cc2nonc2C)c(F)c1`, the cytotoxicity at 10 µM was -6.46%.

For the molecule `CCN(c1ccsc1C(=O)N1CCSCC1)S(=O)(=O)c1ccccc1`, the cytotoxicity at 10 µM amounted to 8.24%.

Take `Cc1cc(-c2nccs2)nc(C2CCN(Cc3ccc(F)cc3)CC2)n1`: the cytotoxicity at 10 µM was 6.54%.

As for `CN(C)S(=O)(=O)N1CC[C@]2(O)CCN(c3nc4ccccc4s3)C[C@@H]2C1`, the cytotoxicity at 10 µM is -1.82%.

As to `Cc1nnc(NC(=O)NC2CCOc3ccccc32)s1` (centres undefined), the cytotoxicity at 10 µM is -13.4%.

Regarding `COc1ccc(CC(=O)NC2CCc3nc(C)cn3C2)cc1` (centres undefined), the cytotoxicity at 10 µM amounted to 9.55%.

On to `CN(C)C(=O)N1CCc2c(nnn2C)C1COCC1CC1` (centres undefined), for which the cytotoxicity at 10 µM came to 12.6%.

`COCc1nc(C)cc(Nc2ccc3c(c2)CC(=O)N3)n1`: the cytotoxicity at 10 µM stood at 1.41%.

For `O=C(NCc1ccccn1)c1cc2n(n1)CCNC2`, the cytotoxicity at 10 µM is 1.19%.

Take `O=C(C1CC1)N1CCC2(CC1)COCCN2Cc1ccc(F)cc1`: the cytotoxicity at 10 µM is -69.4%.

In the case of `O=C1CC(C(=O)Nc2nnc(-c3ccccn3)[nH]2)c2ccccc2N1` (centres undefined), the cytotoxicity at 10 µM was 7.92%.

For `O=C(CCc1nccs1)N1CCC(N2CCNC2=O)CC1`, the cytotoxicity at 10 µM was -9.86%.

On to `CCCc1noc(CNc2cc(C[S+](C)[O-])ccc2Cl)n1` (centres undefined), for which the cytotoxicity at 10 µM is -5.18%.

In the case of `O=c1cc(Cn2cncn2)nc2n1CCCN(CC1CCOCC1)C2`, the cytotoxicity at 10 µM came to 7.77%.

Take `CC(Cn1cncc1-c1cnn(C2CCCCC2)c1)N1CCCCC1` (centres undefined): the cytotoxicity at 10 µM amounted to 2.87%.

`COCCN1C[C@@H]2CN(c3ncc(F)cn3)C[C@@H]2C1=O`: the cytotoxicity at 10 µM worked out at 9.49%.

`CC(=O)NCc1cc2n(n1)CCN(Cc1cc(-c3ccccc3)no1)C2`: the cytotoxicity at 10 µM was determined as 7.12%.

Regarding `Cc1cn2c(n1)CCC(NC(=O)c1cc(Br)cn1C)C2` (centres undefined), the cytotoxicity at 10 µM worked out at 3.18%.

Regarding `Cc1[nH]nc2ncc(C(=O)N3CCN(CC(C)C)CC3)cc12`, the cytotoxicity at 10 µM is -3.88%.

Take `CCOCCN(CCOCC)c1nc(C)nc2sccc12`: the cytotoxicity at 10 µM is -126%.

Consider `CCn1nccc1CNC(=O)C1CCC1`, for which the cytotoxicity at 10 µM is -2.17%.

Turning to `CCOc1ccc(NC2CCN(CC(F)(F)F)C2=O)cc1C` (centres undefined), the cytotoxicity at 10 µM came to 1.41%.

As to `Cn1cc(CN2CCCN(C(=O)c3cc[nH]n3)CC2)cn1`, the cytotoxicity at 10 µM is -8.72%.

In the case of `Cc1nn(C)c2ncc(S(=O)(=O)N3CCCC(C(N)=O)C3)cc12` (centres undefined), the cytotoxicity at 10 µM is 3.45%.

`O=C(Cc1cccc(F)c1)N1CCc2ncnc(NC3CCC3)c2CC1`: the cytotoxicity at 10 µM was -105%.

On to `CCCc1noc(C(C)N2CCN(Cc3nc(C)c(C)o3)CC2)n1` (centres undefined), for which the cytotoxicity at 10 µM is -10.6%.

With `COCCOCC(=O)Nc1ccc(C)cc1Br`, the cytotoxicity at 10 µM was -6.99%.

`Cc1cc(=O)[nH]c(-n2nc(C)c(CCC(=O)NCC(C)C)c2C)n1`: the cytotoxicity at 10 µM turned out to be 2.28%.

In the case of `CN(CC(F)(F)F)C(=O)CNC(=O)N1CCC(N2CCCC2)C1` (centres undefined), the cytotoxicity at 10 µM worked out at 3.72%.

Regarding `CCS(=O)(=O)NCCN1CCN(C(C#N)c2ccccc2)CC1` (centres undefined), the cytotoxicity at 10 µM was -4.04%.

Regarding `Cc1cnn(CC2CN(Cc3nnc(C(C)C)o3)CCO2)c1` (centres undefined), the cytotoxicity at 10 µM was -2.55%.

The record behind these values is ChEMBL document CHEMBL4513216, “Probing the Open Global Health Chemical Diversity Library for Multistage-Active Starting Points for Next-Generation Antimalarials” (ACS Infect Dis, 2020).
